logD, Selectivity and IC50 data for 18 molecules are collected here from ChEMBL document CHEMBL1144414, “C-5-disubstituted barbiturates as potential molecular probes for noninvasive matrix metalloproteinase imaging” (J Med Chem, 2005).

Data set [1] in a line: Partition coefficient (logD7.4). The data set is classed as physicochemical. The conditions noted are these: octanol/water, pH 7.4.
The species entered for data set [2] is Homo sapiens. Nature of the data set: Ratio of IC50 for human Matrix metalloprotease 2 binding and Matrix metalloprotease 9.
Data set [3] addresses T1, Matrix metalloproteinase-9 (Homo sapiens, UniProt P14780). Nature of the data set: In vitro inhibition of human Matrix metalloprotease 9; I.A.=inactive. An outline of the steps: (§1)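 Human active enzyme, MMP-2 at 1 nM or MMP-9 at 2 nM, preincubated 30 min at 37 °C with inhibitor (10 pM to 1 mM) in 50 mM Tris·HCl pH 7.5, 0.2 M NaCl, 5 mM CaCl2, 20 µM ZnSO4, 0.05% Brij 35. Mca-PLGL-Dpa-AR-NH2 substrate added, fluorescence followed at 37 °C (ex 330/em 390 nm). Initial 10-min rates fitted by nonlinear regression for IC50.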

For data set [4], the target named is T2, 72 kDa type IV collagenase (Homo sapiens, UniProt P08253). Nature of the data set: In vitro inhibition of human Matrix metalloprotease 2; I.A.=inactive. An outline of the steps:
as §1

For data set [5], the target named is T2, 72 kDa type IV collagenase. Nature of the data set: In vitro inhibition of human Matrix metalloprotease 2. An outline of the steps: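 Human active MMP-2 (1 nM) preincubated with inhibitor (10 pM to 1 mM) in 50 mM Tris·HCl pH 7.5, 0.2 M NaCl, 5 mM CaCl2, 20 µM ZnSO4, 0.05% Brij 35, 37 °C, 30 min. Fluorogenic Mca-Pro-Leu-Gly-Leu-Dpa-Ala-Arg-NH2 substrate (10 µL of 50 µM into 90 µL) added. Fluorescence (ex 330/em 390 nm) followed at 37 °C. Initial 10-min rates fitted by nonlinear regression for IC50.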

Data set [6] has as its target T1, Matrix metalloproteinase-9. Nature of the data set: (§2) In vitro inhibition of human Matrix metalloprotease 9. An outline of the steps:
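Human active MMP-9 (2 nM) preincubated 30 min at 37 °C with inhibitor (10 pM to 1 mM) in 50 mM Tris·HCl pH 7.5, 0.2 M NaCl, 5 mM CaCl2, 20 µM ZnSO4, 0.05% Brij 35. Fluorogenic Mca-Pro-Leu-Gly-Leu-Dpa-Ala-Arg-NH2 substrate added from a 50 µM stock. Fluorescence (ex 330/em 390 nm) followed at 37 °C. Initial 10-min linear rates versus dose; IC50 by nonlinear regression.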

For data set [7], the target named is T1, Matrix metalloproteinase-9. Described as §2. This is another data set of the same source.

The structures appear in SMILES notation.

T2 sequence (P08253 whole entry): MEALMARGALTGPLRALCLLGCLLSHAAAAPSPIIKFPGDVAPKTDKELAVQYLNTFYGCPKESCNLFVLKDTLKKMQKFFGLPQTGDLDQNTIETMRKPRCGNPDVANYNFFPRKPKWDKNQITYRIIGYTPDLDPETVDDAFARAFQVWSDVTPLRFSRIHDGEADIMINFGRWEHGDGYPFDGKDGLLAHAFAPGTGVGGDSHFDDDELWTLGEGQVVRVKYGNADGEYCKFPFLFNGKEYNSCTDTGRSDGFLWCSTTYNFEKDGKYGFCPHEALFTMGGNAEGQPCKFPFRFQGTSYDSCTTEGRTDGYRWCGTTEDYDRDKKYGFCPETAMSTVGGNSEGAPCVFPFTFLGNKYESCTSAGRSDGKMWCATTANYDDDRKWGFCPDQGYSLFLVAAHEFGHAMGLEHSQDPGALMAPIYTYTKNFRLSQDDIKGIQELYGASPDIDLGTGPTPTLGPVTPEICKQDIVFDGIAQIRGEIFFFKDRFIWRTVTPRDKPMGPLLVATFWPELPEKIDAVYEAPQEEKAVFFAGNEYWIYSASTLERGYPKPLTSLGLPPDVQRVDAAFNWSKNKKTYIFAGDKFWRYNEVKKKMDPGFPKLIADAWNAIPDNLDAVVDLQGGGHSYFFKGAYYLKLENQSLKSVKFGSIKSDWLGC
T1 sequence (P14780 whole entry): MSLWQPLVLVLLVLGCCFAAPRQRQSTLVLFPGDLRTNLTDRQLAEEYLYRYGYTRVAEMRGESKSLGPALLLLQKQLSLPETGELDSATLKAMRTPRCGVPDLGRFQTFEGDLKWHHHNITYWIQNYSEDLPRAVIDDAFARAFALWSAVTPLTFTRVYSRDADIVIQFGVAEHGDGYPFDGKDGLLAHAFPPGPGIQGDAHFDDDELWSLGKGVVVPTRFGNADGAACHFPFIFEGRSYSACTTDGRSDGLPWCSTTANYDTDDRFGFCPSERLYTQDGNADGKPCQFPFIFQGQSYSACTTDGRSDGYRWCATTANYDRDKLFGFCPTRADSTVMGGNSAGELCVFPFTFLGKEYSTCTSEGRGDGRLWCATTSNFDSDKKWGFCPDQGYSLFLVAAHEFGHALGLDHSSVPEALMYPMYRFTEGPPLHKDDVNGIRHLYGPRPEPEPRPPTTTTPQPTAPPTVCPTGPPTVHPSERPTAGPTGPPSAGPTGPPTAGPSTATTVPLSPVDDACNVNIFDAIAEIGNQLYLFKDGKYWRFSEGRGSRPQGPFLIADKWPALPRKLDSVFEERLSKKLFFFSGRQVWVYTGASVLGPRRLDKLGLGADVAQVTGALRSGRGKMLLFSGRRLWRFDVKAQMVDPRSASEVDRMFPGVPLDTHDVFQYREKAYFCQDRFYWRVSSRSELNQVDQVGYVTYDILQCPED

Molecule `O=C1NC(=O)C(c2ccc(Oc3ccc(Br)cc3)cc2)(N2CCN(c3ccc(F)cc3)CC2)C(=O)N1` yielded a logD in data set [1] of 6.11. Also, in data set [2], the Selectivity came out at 0.63.

`CC(C)N1CCN(C2(c3ccc(Oc4ccc(Br)cc4)cc3)C(=O)NC(=O)NC2=O)CC1`: the logD in data set [1] amounted to 4.47. Moreover, in data set [2], the Selectivity amounted to 26.

Turning to `COCCN1CCN(C2(c3ccc(Oc4ccc(OC)cc4)cc3)C(=O)N(C)C(=O)N(C)C2=O)CC1`, the concentration for half-maximal inhibition (IC50) entry in data set [3] and in data set [4] was “Not Active” each time. This molecule also yielded a logD in data set [1] of 0.95.

As to `O=C1NC(=O)C(c2ccc(Oc3ccc(I)cc3)cc2)(N2CCN(CCO)CC2)C(=O)N1`, in data set [1], the logD came out at 3.68. Further, in data set [2], the Selectivity was 3.5.

The molecule `C[Si](C)(C)c1ccc(N2CCN(C3(c4ccc(Oc5ccc(Br)cc5)cc4)C(=O)NC(=O)NC3=O)CC2)cc1` had a logD in data set [1] of 8.32. For the same molecule, the concentration for half-maximal inhibition (IC50) in data set [5] stood at 1.5 µM; in data set [6], 0.55 µM. In data set [2], the Selectivity is 2.7.

In data set [1], `O=C1NC(=O)C(c2ccc(Oc3ccc(Br)cc3)cc2)(N2CCN(c3ccc(I)cc3)CC2)C(=O)N1` displayed a pH-dependent lipophilicity (logD) of 7.22. The IC50 in data set [5] turned out to be 0.086 µM; in data set [6] it was 0.01 µM. The Selectivity in data set [2] turned out to be 8.6.

Regarding `CC(C)[C@@H](NS(=O)(=O)c1ccc(C#CCCCC[18F])cc1)C(=O)O`, half-maximal inhibition in data set [5] (IC50) required 1.9 µM.

As for `O=C1NC(=O)C(c2ccc(Oc3ccc(Br)cc3)cc2)C(=O)N1`, the logD in data set [1] was found to be 0.41. Further, the IC50 in data set [5] is 3.7 µM.

In data set [1], `COc1ccc(Oc2ccc(C3(N4CCN(CCO)CC4)C(=O)NC(=O)NC3=O)cc2)cc1` came in with a logD of 1.79. Moreover, the Selectivity in data set [2] is 1.5.

`O=C1NC(=S)NC(=O)C1(c1ccc(Oc2ccc(Br)cc2)cc1)N1CCN(CCO)CC1` had a log distribution coefficient (logD) in data set [1] of 3.85. The molecule also came in with an IC50 in data set [5] of 0.00721 µM.

`O=C1NC(=O)C(c2ccc(Oc3ccc(Br)cc3)cc2)(N2CCNCC2)C(=O)N1` had a logD in data set [1] of 3.04. The 50% inhibitory concentration (IC50) in data set [5] came out at 0.005 µM; in data set [6], 0.002 µM. Besides, the Selectivity in data set [2] stood at 2.5.

Regarding `O=C1NC(=O)C(c2ccc(Oc3ccc(Br)cc3)cc2)(N2CCN(C(=O)c3cccc(I)c3)CC2)C(=O)N1`, the logD in data set [1] stood at 5.86. In addition, the IC50 in data set [5] was determined as 0.015 µM; in data set [6] it was 0.02 µM. The Selectivity in data set [2] stood at 0.75.

Turning to `O=C1NC(=O)C(c2ccc(Oc3ccc(Br)cc3)cc2)(N2CCN(c3ccc([N+](=O)[O-])cc3)CC2)C(=O)N1`, the logD in data set [1] worked out at 6.27. Further, the results for the concentration for half-maximal inhibition (IC50) in data set [5] and in data set [6] were 0.016 µM and 0.057 µM, respectively. Also, the Selectivity in data set [2] stood at 0.28.

As for `O=C1NC(=O)C(c2ccc(Oc3ccc(Br)cc3)cc2)(N2CCN(CCBr)CC2)C(=O)N1`, the log distribution coefficient (logD) in data set [1] came out at 4.67. The concentration for half-maximal inhibition (IC50) in data set [5] worked out at 0.03 µM; in data set [6], 0.026 µM. In addition, in data set [2], the Selectivity is 1.2.

Molecule `O=C1NC(=O)C(c2ccc(Oc3ccc(Br)cc3)cc2)(N2CCN(CCO)CC2)C(=O)N1` gave a logD in data set [1] of 3.42. The Selectivity in data set [2] was determined as 2.3.

`NCCN1CCN(C2(c3ccc(Oc4ccc(Br)cc4)cc3)C(=O)NC(=O)NC2=O)CC1` came in with a logD in data set [1] of 0.78. The IC50 is 0.01 µM in data set [5] and 0.014 µM in data set [6]. In addition, the Selectivity in data set [2] amounted to 0.71.

As to `O=C(O)CCN1CCN(C2(c3ccc(Oc4ccc(Br)cc4)cc3)C(=O)NC(=O)NC2=O)CC1`, in data set [1], the logD turned out to be 0.81. Further, the concentration for half-maximal inhibition (IC50) in data set [5] is 0.085 µM; in data set [6] it was 0.026 µM. In addition, the Selectivity in data set [2] was found to be 3.3.

Regarding `CC(C)[C@@H](NS(=O)(=O)c1ccc(NC(=O)c2ccc(O[11CH3])cc2)cc1)C(=O)O`, the IC50 stood at 0.11 µM in data set [5] and 0.2 µM in data set [7].

By logD is commonly meant lipophilicity at a set pH, counting ionised and neutral species. A lower logD goes with a more hydrophilic compound. One may read the IC50 as the concentration that inhibits the measured activity by half. Lower therefore signals higher potency.
